Common to all, as to type: functional, cell-based
Assay [1] has as its target Inositol 1,4,5-trisphosphate-gated calcium channel ITPR1 (Rattus norvegicus) (UniProt P29994). Briefly: Agonist activity at rat IP3R1 expressed in chicken DT40 cells assessed as Ca2+ release relative to control. An outline of the steps:
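DT40 cells stably expressing only rat IP3R1 loaded with Mag-fluo-4AM (20 μM, 1 h, 20 °C). Permeabilized with saponin (10 μg/mL, 4 min, 37 °C), then washed in Mg2+-free cytosol-like medium (~200 nM free Ca2+, pH 7.0). ER Ca2+ loaded with 1.5 mM Mg-ATP for 150 s before ligand addition. Release measured by luminal fluorescence (ex 485/em 520 nm) as a fraction of the 1 μM ionomycin-releasable content.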

The target of assay [2] is Inositol 1,4,5-trisphosphate-gated calcium channel ITPR1 (Rattus norvegicus, UniProt P29994). The assay is described as follows: Agonist activity at rat IP3R1 expressed in chicken DT40 cells assessed as induction of Ca2+ release. In outline: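 DT40 cells stably expressing only rat IP3R1 loaded with Mag-fluo-4AM (20 μM, 1 h, 20 °C). Permeabilized with saponin (10 μg/mL, 4 min, 37 °C), then washed in Mg2+-free cytosol-like medium (~200 nM free Ca2+, pH 7.0). ER Ca2+ loaded with 1.5 mM Mg-ATP for 150 s before ligand addition.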

Assay [3] concerns the target Inositol 1,4,5-trisphosphate-gated calcium channel ITPR1 (Rattus norvegicus) (UniProt P29994). Briefly: Agonist activity at rat IP3R1 expressed in chicken DT40 cells assessed as Ca2+ release at 50 uM relative to control.

Sequence of Inositol 1,4,5-trisphosphate-gated calcium channel ITPR1 (Rattus norvegicus) (P29994 whole entry, looked up): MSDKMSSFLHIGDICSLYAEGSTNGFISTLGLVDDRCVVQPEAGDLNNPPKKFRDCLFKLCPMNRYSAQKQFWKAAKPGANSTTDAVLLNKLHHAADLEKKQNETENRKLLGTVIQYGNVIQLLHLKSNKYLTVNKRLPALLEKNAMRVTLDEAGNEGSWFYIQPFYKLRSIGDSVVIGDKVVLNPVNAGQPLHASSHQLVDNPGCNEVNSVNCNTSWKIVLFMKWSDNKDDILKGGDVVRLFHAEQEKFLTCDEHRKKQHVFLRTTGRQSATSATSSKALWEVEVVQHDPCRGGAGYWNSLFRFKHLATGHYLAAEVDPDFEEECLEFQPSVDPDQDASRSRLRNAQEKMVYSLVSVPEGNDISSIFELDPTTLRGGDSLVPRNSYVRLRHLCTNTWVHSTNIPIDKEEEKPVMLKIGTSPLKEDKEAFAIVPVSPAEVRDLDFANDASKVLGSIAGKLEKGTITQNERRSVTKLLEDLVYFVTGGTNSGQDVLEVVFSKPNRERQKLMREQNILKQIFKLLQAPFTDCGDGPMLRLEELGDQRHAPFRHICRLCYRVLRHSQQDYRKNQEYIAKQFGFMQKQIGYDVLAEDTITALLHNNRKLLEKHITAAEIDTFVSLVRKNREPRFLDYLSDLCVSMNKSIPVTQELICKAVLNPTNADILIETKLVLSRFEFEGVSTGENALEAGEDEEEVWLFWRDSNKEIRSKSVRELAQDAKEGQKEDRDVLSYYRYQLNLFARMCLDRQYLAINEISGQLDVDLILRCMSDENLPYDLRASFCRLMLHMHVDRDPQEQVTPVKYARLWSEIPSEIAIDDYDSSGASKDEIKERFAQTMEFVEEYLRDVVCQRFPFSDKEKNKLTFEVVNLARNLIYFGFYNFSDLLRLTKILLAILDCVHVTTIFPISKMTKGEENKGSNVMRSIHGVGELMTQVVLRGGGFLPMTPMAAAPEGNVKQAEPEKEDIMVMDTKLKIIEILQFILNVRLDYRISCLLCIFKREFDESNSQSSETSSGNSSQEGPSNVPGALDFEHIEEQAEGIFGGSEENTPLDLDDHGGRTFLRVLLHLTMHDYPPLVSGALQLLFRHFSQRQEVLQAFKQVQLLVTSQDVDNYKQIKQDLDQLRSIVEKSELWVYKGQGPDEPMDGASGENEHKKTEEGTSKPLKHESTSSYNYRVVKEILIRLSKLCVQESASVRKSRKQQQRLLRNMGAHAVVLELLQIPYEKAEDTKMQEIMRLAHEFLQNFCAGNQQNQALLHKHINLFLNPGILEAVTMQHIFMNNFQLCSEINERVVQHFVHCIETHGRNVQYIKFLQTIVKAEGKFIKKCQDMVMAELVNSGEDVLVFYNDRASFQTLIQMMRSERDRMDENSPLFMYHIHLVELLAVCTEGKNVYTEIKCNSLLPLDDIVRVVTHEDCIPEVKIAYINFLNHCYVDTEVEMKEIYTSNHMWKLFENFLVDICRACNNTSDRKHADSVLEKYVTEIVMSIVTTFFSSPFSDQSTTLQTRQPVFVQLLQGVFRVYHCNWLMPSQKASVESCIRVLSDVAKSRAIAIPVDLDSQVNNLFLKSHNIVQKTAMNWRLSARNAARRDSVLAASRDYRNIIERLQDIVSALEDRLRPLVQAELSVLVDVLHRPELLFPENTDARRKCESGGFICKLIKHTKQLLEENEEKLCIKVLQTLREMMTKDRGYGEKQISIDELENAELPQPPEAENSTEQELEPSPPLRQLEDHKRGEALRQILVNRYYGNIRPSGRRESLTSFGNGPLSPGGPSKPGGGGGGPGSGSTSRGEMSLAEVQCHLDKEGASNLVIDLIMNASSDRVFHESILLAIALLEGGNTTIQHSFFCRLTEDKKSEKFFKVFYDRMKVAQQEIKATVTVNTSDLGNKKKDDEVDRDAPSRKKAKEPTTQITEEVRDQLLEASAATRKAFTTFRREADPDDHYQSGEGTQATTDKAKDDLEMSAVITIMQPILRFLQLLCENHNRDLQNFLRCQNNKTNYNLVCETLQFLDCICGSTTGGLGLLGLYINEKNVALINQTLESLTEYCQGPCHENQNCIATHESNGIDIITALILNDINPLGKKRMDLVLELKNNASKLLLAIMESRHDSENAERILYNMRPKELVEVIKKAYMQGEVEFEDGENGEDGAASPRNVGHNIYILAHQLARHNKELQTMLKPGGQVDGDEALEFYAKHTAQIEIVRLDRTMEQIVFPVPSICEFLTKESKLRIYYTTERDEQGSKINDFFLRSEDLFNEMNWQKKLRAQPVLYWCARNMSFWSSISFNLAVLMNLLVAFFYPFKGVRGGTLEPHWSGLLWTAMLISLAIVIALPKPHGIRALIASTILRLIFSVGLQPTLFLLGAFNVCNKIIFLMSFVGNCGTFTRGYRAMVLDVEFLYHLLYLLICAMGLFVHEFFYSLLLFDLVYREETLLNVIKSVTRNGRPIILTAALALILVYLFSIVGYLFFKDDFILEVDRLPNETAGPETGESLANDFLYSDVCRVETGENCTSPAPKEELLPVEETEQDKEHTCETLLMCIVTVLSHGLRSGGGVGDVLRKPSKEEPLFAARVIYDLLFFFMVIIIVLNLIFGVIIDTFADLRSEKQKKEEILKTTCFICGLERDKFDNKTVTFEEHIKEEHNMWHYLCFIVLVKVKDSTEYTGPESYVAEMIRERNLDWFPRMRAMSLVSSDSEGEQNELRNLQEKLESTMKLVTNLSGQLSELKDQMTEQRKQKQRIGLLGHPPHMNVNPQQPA

Regarding `Nc1ncnc2c1ncn2[C@@H]1O[C@H](CO)[C@@H](O[C@H]2O[C@H](CO)[C@@H](OP(=O)(O)O)[C@H](OP(=O)(O)O)[C@H]2O)[C@H]1O`, in assay [1], the Activity was determined as 67%. Further, the EC50 in assay [2] was 0.107 µM.
As for `Nc1ncnc2c1ncn2[C@@H]1O[C@H](CO)[C@@H](O[C@H]2O[C@H](CO)[C@@H](OP(=O)(O)O)[C@H](O)[C@H]2O)[C@H]1OP(=O)(O)O`, the EC50 in assay [2] came to 53 µM. In assay [3], the Activity turned out to be 53%.
Take `Nc1ncnc2c1ncn2[C@@H]1O[C@H](CO)[C@@H](O[C@H]2O[C@H](CO)[C@@H](OP(=O)(O)O)[C@H](OP(=O)(O)O)[C@H]2O)[C@H]1OP(=O)(O)O` [ADENOPHOSTIN A]: the EC50 in assay [2] came to 0.0028 µM.
Take `O=P(O)(O)O[C@@H]1[C@@H](O)[C@H](O)[C@H](O)[C@H](O)[C@H]1OP(=O)(O)O`: the Activity in assay [1] stood at 73%. In addition, the EC50 in assay [2] stood at 8.63 µM.
On to `Nc1ncnc2c1ncn2[C@@H]1O[C@H](CO)[C@@H](O[C@H]2O[C@H](CO)[C@@H](O)[C@H](OP(=O)(O)O)[C@H]2O)[C@H]1OP(=O)(O)O`, for which the Activity in assay [3] worked out at 8%.
As for `O=P(O)(O)O[C@H]1[C@H](OP(=O)(O)O)[C@@H](O)C(O)O[C@@H]1CO` (stereo not given in full), in assay [1], the Activity is 72%. Further, the EC50 in assay [2] worked out at 25.2 µM.

For the origin of these results see ChEMBL document CHEMBL2029238, “Contribution of phosphates and adenine to the potency of adenophostins at the IP₃ receptor: synthesis of all possible bisphosphates of adenophostin A” (J Med Chem, 2012).
